Measured values reported in ChEMBL document CHEMBL4513216, “Probing the Open Global Health Chemical Diversity Library for Multistage-Active Starting Points for Next-Generation Antimalarials” (ACS Infect Dis, 2020).

Assay: Toxicity liver stage against HepG2, at 10uM
Assay type: cell-based
Set-up: test concentration 10 uM, cell line HepG2-A16-CD81EGFP
Conditions: human, HepG2-A16-CD81EGFP cells; read-out: INHIBITION
Outline: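 Uninfected HepG2-A16-CD81EGFP cells, 3 × 10^3 per well, 1536-well, plated on prespotted compound at 10 μM final, parasite-free screening media added to match infected plates; puromycin 10 μM positive, DMSO 0.5% negative; run in parallel with 48 h PbLuc assay at 37 °C, 5% CO2; viability by CellTiter-Glo luminescence, normalized to controls.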

SMILES	cytotoxicity at 10 µM
CCOc1cccc(C(=O)Nc2ccncc2)c1	8.59%
CN1CCOC[C@H]1c1nc(C(C)(C)C)c[nH]1	5.08%
COc1ccccc1C(=O)NC[C@H]1COCc2nc3c(C)cccc3n21	0.331%
CC(O)(CCc1ccccc1)CNC(=O)c1ccsc1 (stereo unspecified)	-1.18%
CNC(=O)Cc1csc(NC(=O)C2CSCCC(=O)N2)n1 (stereo unspecified)	-4.94%
O=C(c1ccco1)N1CC(S(=O)(=O)c2ccc(Cl)cc2)C1	-2.02%
O=C(Nc1ccccc1)C1CCCN(c2cc(-n3cncn3)ncn2)C1 (stereo unspecified)	-2.1%
CCN1C[C@H]2CCN(C(=O)Nc3ccccc3C)CC[C@H]2S1(=O)=O	1.08%
CCC(CC)NC(=O)c1ccc2nnc(C3CCN(C(C)=O)C3)n2c1 (stereo unspecified)	-2.19%
CC(C)CN1CCNC(=O)C12CCN(C(=O)c1ccccn1)CC2	5.25%
O=C(c1c2c(NCC3CC3)ncnc2n2ccccc12)N1CCOCC1	9.82%
Cc1csc([C@@H]2C[C@@H]3CCN(C(=O)c4cccn4C)C[C@H]3O2)n1	4.12%
O=C(O)c1nnn(-c2ccccc2F)c1-c1ccncc1	10.2%
CCC(=O)N1CCN(c2ncnc3c(C)nn(C)c23)CC1	-1.43%
COc1ccc(NS(=O)(=O)c2cnc(NC(C)=O)s2)cc1	10.9%
CCn1nc(C)c(NC(=O)CCn2ncc3cc(C)ccc32)c1C	10.8%
COc1ccc(C(NC(=O)NCc2nnc3n2CCC3)C2CC2)cc1 (stereo unspecified)	11.7%
O=S(=O)(NCCCn1cncn1)c1ccc2c(c1)CCCC2	4.16%
CC(=O)N(C)Cc1ccccc1NCc1c(C)cccc1C	-4.54%
NC(=O)NC(=O)C(c1ccccc1)N1CCN(Cc2ccc(Cl)s2)CC1 (stereo unspecified)	-6.7%
O=C(Cn1cccn1)Nc1ccc(N2CCCCC2)cc1	0.955%

SMILES	cytotoxicity at 10 µM
Cc1cc(C)n(-c2ccc(N3CCC(O)CC3)nc2)n1	-5.08%
O=C(NCc1cccc(-n2cncn2)c1)NCC(C1CC1)C1CC1	6.03%
CC(C)OCCOCc1cccc(NC(=O)NCc2cnn(C)c2)c1	-1.11%
O=C(NS(=O)(=O)Cc1ccc(F)cc1)C1CCOc2ccccc21 (stereo unspecified)	-3.22%
CCN(CC)Cc1ccc(C(=O)NC2CCc3cc(Cl)ccc32)o1 (stereo unspecified)	-3.81%
Cc1cccc(N(CCC(N)=O)C(=O)c2ccnc(C)n2)c1	-8.47%
CCC1c2ccccc2CCN1CCCS(C)(=O)=O (stereo unspecified)	1.75%
Cc1noc(C)c1CN(C)Cn1c(=O)oc2ccccc21	-5.07%
CCn1nc2c(cc1=O)CN(CC(=O)N(C)c1nccs1)CC2	-4.58%
O=C(NC(C(=O)Nc1cc[nH]n1)c1ccccc1)C1CCC1 (stereo unspecified)	-17.5%
CC(O)CNc1ccc(C#N)cc1C(F)(F)F (stereo unspecified)	-42.7%
CCc1ccc(C(C)NC(=O)c2ccc(CS(C)(=O)=O)o2)cc1 (stereo unspecified)	-3.07%
COC(=O)CCN1CCC(NC(=O)OC(C)(C)C)CC1	14.7%
CC(=O)N1CCC2(C1)c1ccccc1S(=O)(=O)N2C (stereo unspecified)	6.57%
O=C(c1ccco1)N1Cc2cnn(CC3CC3)c2C(COCC2CC2)C1 (stereo unspecified)	4.04%
CCS(=O)(=O)NCC1Cn2nnc(-c3cccc(C)c3)c2CO1 (stereo unspecified)	-120%
CN1C(=O)CC(C(=O)O)C12CCN(Cc1cc(Cl)ccc1F)CC2 (stereo unspecified)	5.64%
Cc1ccc(C)c(N2CCN(CC3(O)CCNC3)CC2)c1 (stereo unspecified)	-5.83%
Cn1cc(C2=CCN(CCCC(=O)Nc3ccc(C#N)cc3)CC2)cn1	-6.84%
CC(C)c1cc(C(=O)N2CCOC3(CCCC3)C2)no1	-6.2%
Cc1nn(CCO)cc1CN1CCC(N2CCC(O)CC2)CC1	-0.931%

SMILES	cytotoxicity at 10 µM
CNc1cc(C(=O)NCCC2=CSC3=NCCCN23)ccn1	8.71%
CCC(Nc1nc(C2CCCC2)nc2c1cnn2C)c1ccncc1 (stereo unspecified)	-39.6%
Cc1cccnc1NCCNC(=O)C1CCN(C(=O)N(C)C)CC1	1.99%
CN(C)C(C(=O)N1Cc2ccccc2C1)c1ccccc1F (stereo unspecified)	-1.91%
CC(=O)c1ccc(NCc2cc3n(n2)CCCN(S(C)(=O)=O)C3)nc1	1.02%
CC(C)c1cc(C(=O)N2CCN(c3ccc(F)c(Cl)c3)CC2)n(C)n1	19.7%
CCCc1cnc(C)nc1N1CCC(Cn2cc(CO)nn2)CC1	-4.57%
CC(C)Oc1ccccc1OCCN1C(=O)CCNC1=O	-6.67%
CS(=O)(=O)N1CCN(c2ccnc(N3CCCC3)n2)CC1	-1.26%
COCCOC1CCN(C(C(=O)O)c2c(Cl)cccc2OC)CC1 (stereo unspecified)	6.15%
COCCc1ncc(CN2C[C@@H](C(=O)O)[C@H](C(C)C)C2)cn1	-5.35%
CC(C)c1nc(CN(C)C(=O)c2cn3ccsc3n2)cs1	8.35%
CC[C@@]1(O)CCN(CCCOc2ccc(C(N)=O)cc2)C[C@H]1O	-5.03%
O=C(NCC1CCS(=O)(=O)C1)N1CCN(c2cnccn2)CC1 (stereo unspecified)	-7.21%
COc1cccc(CNCc2ccnc(N3CCOCC3)c2)c1OC	7.26%
O=C(Nc1cccc(C2SCCS2)c1)C1CCCN1c1nccs1 (stereo unspecified)	-10.1%
Cc1nnc2n1CCN(CC(=O)N1CCc3ccccc3C1)C2	-9.27%
Cc1nc(NC(=O)c2ccc(-n3ncc(C#N)c3N)cc2)sc1C	7.13%
c1cc(CNCC2CNc3ccnn3C2)cc(Cn2cccn2)c1 (stereo unspecified)	-19%
Cn1ccnc1CN1CCCN(C(=O)CC(C2CC2)C2CC2)CC1	-19.8%
Cc1cc(NC(=O)NCc2cccnc2OC2CCCC2)n(C)n1	-1.07%

SMILES	cytotoxicity at 10 µM
CCNC(=O)C(C)NC(=O)c1cnc(-c2ccc(C)cc2C)s1 (stereo unspecified)	-18.7%
CC(C)C(NC(=O)NCCNc1ccccn1)c1cccs1 (stereo unspecified)	-8.13%
CCN1CCN(C(=O)c2nc(C)n(-c3ccccc3Cl)n2)CC1	-2.87%
Cc1cc(C)cc(OCCC(=O)N2CCOCC2c2ncon2)c1 (stereo unspecified)	-8.72%
Cc1oc(C)c(C(=O)NCc2cccnc2N(C)C)c1C	-0.292%
Cc1nc(C2CCCN2CC(=O)NCCOc2ccccc2)no1 (stereo unspecified)	-6.54%
Cc1ncc(CNCC(C)O)c2cc(C(=O)c3ccc(Br)cc3)oc12 (stereo unspecified)	1.39%
CC(C)CCN1CCc2[nH]nc(C(=O)N3CC=CC3)c2C1	-121%
Cc1ncsc1CN1C[C@@H]2CCCO[C@@H]2[C@H](N(C)C(C)C)C1	1.81%
CN(C)C1CCC2(CCN(Cc3cccnc3)CC2)c2ccccc21 (stereo unspecified)	3.15%
Cc1cc(C)cc(CN2CCC3(CC2)CC(Nc2ncccn2)CO3)c1 (stereo unspecified)	5.39%
O=C(c1ccc2[nH]ccc2c1)N1Cc2nc(CN3CCCCC3)oc2C1	9.58%
CN(Cc1cccnc1)[C@@H]1CN(C(=O)c2ccno2)[C@@H]2CCCO[C@H]12	-118%
Fc1cccc(-c2nnn3c2COC(CNCc2nccs2)C3)c1 (stereo unspecified)	-102%
COCCOCC1(CNC(=O)c2ccc(OC)cc2)C[C@@H](O)[C@@H](O)C1 (stereo partly specified)	0.0221%
O=C(c1ccccn1)N1C[C@H]2CC[C@@H](C1)N(C(=O)CCN1CCCC1)C2	3.92%
CCc1nccn1CCC(=O)N1C[C@@H]2CC[C@H]1CN(C(=O)N(C)C)C2	-14.4%
CN(C)c1cccc(C(=O)N2C[C@@H]3CC[C@H]2CN(C(=O)C2CCC2)C3)c1	-0.69%
